Assay outcomes from PubChem.
Only some compounds are listed: those with a hit (about 3.8% of all), similar ones and a draw of the others.
KCNK9 inh: inhibitors of human KCNK9 two-pore domain potassium channel; Q9NPC2; B-score at 10 µM; HEK293 KCNK9, FluxOR thallium flux fluorescence; hits give low values; AID 488922; hit rate 1.2% among 310,000;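 active = ratio B-score over 3 SD below the library mean, with starting fluorescence within 5 SD of its mean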;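 also: negative B-score means less thallium flux so channel inhibition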
Kir21 inh: blocks the mouse Kir2.1 inward-rectifier potassium channel | P35561 | HEK293-Kir2.1, FluxOR thallium flux fluorescence; hits give low values | B-score at 10 µM | hit rate 0.85% among 310,000;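 active = fluorescence ratio B-score at or below minus 3 SD of library scores, with starting-brightness B-score within 2 SD, cut at about -4.2 in these data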;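 also: channel flux triggered by added potassium and thallium sulfate stimulus; B-score of peak minus minimum fluorescence over baseline after thallium stimulus; more negative B-score means stronger Kir2.1 block with less thallium influx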
KCNQ1 pot: human KCNQ1 channel potentiation or activation | P51787 | CHO-K1 KCNQ1, thallium flux FluxOR fluorescence; hits give high values | B-score at 10 µM | hit rate 0.35% among 310,000;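 active = fluorescence ratio B-score, a plate-corrected score, at least three library SD, with initial intensity B-score within 5 SD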
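Assay system: stable KCNQ1 CHO-K1 line; medium: assay buffer, equal DMSO in all wells; timing: 90 min dye loading and 20 min compound exposure, both at room temperature; technique: kinetic FluxOR thallium fluorescence, 10-s 1-Hz baseline, 110-s post-stimulus read; read-out basis: B score of baseline-normalized fluorescence ratio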
KCNQ1 block: inhibitors of human KCNQ1 potassium channel | CHO-K1 KCNQ1, FluxOR thallium flux fluorescence; hits give high values | B-score at 10 µM | hit rate 1.3% among 310,000 | AID 2642;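 active = compounds whose thallium flux B-score, printed positive for inhibition, exceeds three library SD while starting fluorescence stays within three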;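 also: channel opened by potassium depolarization with thallium stimulus after 20 min compound exposure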
hERG rescue: shields human hERG channel from block by proarrhythmic agents; hit rate 0.51% among 310,000; CHO-hERG, FluxOR thallium flux, dofetilide IC70 present; activation (rescue from dofetilide block), less the hit threshold, % at 10 µM; Q12809;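 active = activation above the mean of controls blocked by dofetilide plus 5 SD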;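 also: thallium influx through hERG after potassium depolarization seen as dye fluorescence rise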
KCNK3 block: human KCNK3 channel inhibition, primary screen; hit rate 0.84% among 340,000; AID 602410; CHO-KCNK3 thallium flux, FluxOR fluorescence; hits give low values; B-score at 10 µM;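 active = B-score under library mean minus 4 SD, starting fluorescence ratio at most library mean plus 5 SD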;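 also: more negative B-score means stronger inhibition of thallium flux through KCNK3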
Target sequence (O14649 whole entry, looked up): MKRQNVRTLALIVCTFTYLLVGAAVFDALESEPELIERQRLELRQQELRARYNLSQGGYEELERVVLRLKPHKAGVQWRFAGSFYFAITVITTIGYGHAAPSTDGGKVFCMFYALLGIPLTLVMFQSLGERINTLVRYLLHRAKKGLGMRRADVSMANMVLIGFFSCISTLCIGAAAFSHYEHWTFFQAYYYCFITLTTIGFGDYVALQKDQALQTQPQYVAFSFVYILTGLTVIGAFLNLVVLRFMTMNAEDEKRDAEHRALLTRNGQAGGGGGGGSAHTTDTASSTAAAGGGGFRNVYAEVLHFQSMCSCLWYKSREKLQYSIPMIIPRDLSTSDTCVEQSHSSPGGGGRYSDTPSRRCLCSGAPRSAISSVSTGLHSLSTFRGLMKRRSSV
Numbers stand for hits; - = inactive; . = no result given.

SMILES	KCNK9 inh	Kir21 inh	KCNQ1 pot	KCNQ1 block	hERG rescue	KCNK3 block
CCOc1cc2c(cc1OCC)-n1cccc1C(c1ccc(F)c(OC)c1)NC2 (configuration not stated)	-	-	-	-	-	-
c1ccc2c(N3CCNCC3)nsc2c1	-	-	-	-	-	-
Oc1ccccc1C1NCc2ccccc2-n2cccc21 (configuration not stated)	-	-4.5	-	-	-	-
C=CCn1c(O)c(C=Nc2ccc(F)cc2)c(=O)[nH]c1=O	-	-	-	-	-	-
CC(C)(C)c1ccc(CSc2cnn(C(C)(C)C)c(=O)c2Cl)cc1	-	-	-	11	-	-
C#CC1(O)CCC2C3CCC4=C/C(=N/OCC(=O)NCC(=O)NC(C(=O)O)C(C)C)CC[C@]4(C)C3CC[C@@]21C (some centres not stated)	-	-	-	-	-	-
COc1cc(CN2CC=C(c3ccc(F)cc3)CC2)cc(OC)c1	-	-	-	-	-	-
CCOP(=O)(C#CC(C)(C)C)C(O)(c1ccccc1)C(F)(F)F (configuration not stated)	-	-4.3	-	-	-	-
[O-]c1ccccc1-[n+]1c(-c2ccccc2)cc(-c2ccccc2)cc1-c1ccccc1	-7.4	-9.7	-	6	-	-
O=C1NC(=S)N(c2ccccc2F)C(=O)/C1=C\c1cccs1	-	-	-	-	22	-
CCOc1cccc(C2NCc3ccccc3-n3cccc32)c1O (configuration not stated)	-	-	-	-	-	-
COc1ccc(C2SCC(=O)Nc3c2c(C)nn3-c2ccccc2)cc1 (configuration not stated)	-	-	-	-	-	-
NC(N)=N/N=C/c1ccc(N(c2ccccc2)c2ccccc2)cc1	-	-6.2	-	7	-	-
CCCCn1c(O)c(C(=O)/C=C/c2ccc3c(c2)OCO3)c(=O)[nH]c1=O	-	-	-	-	-	-
Cc1ccc(S(=O)(=O)N[C@@H](CCCCN)C(=O)CCl)cc1	-	-	-	-	-	-
Clc1ccc(CSC(Cn2ccnc2)c2ccc(Cl)cc2Cl)cc1 (configuration not stated)	-	-	-	6	-	-
COc1cccc(C(=O)C2CCCN(Cc3cccc(C)n3)C2)c1 (configuration not stated)	-	-	-	-	-	-
C=CCn1c(O)c(/C=C2/C=c3ccccc3=N2)c(=O)[nH]c1=S	-	-	-	-	35	-
Cc1ccccc1CN1Cc2cnnn2-c2ccccc2C1C#N (configuration not stated)	.	.	.	.	.	-
CN1CCc2nc(SCc3cccc(Br)c3)c(C#N)cc2C1	-	-	-	-	-	-
O=[N+]([O-])c1ccc(N2CCCCCC2)c2ncccc12	-7.7	-	-	-	-	-
CN1CC(C(=O)c2cccc(C(F)(F)F)c2)C(c2ccc(Cl)cc2)C1 (configuration not stated)	-	-6.8	-	-	-	-
CN1Cc2c(c(C#N)c(N)n(C)c2=S)CC1(C)C	-	-	-	-	-	-
CCCCCCCSc1cc(OC)c(CCN(C)C)cc1OC	-	-9.9	-	-	-	-
CC(C)CNC(=O)/C=C/C=C/CCCCCC/C=C/c1ccc2c(c1)OCO2	.	.	.	.	.	-9.4
SMILES	KCNK9 inh	Kir21 inh	KCNQ1 pot	KCNQ1 block	hERG rescue	KCNK3 block
Nc1ccccc1-[n+]1c(-c2ccccc2)cc(-c2ccccc2)cc1-c1ccccc1	-	-5.8	-	7	-	-
c1ccc(-c2[nH]c(-c3ccccc3)[n+](CC3CO3)c2-c2ccccc2)cc1 (configuration not stated)	-	-6.8	-	-	-	-
Cc1cccc(CN2CCCN(Cc3ccc(Cl)cc3)S2(=O)=O)c1	-	-	-	-	-	-
CCCCn1c(O)c(/C=N/N2CCCCC2c2cccnc2)c(=O)[nH]c1=S (configuration not stated)	-	-	-	-	-	-
Cc1cc(O)c2c(c1)OC(C)(C)C1=C2CC(C)CC1 (configuration not stated)	-	-	-	-	-	-
CCOC(=O)C(=CNc1ccc(C(O)(C(=O)OCC)C(F)(F)F)cc1C)C(=O)OCC (configuration not stated)	-	-	-	-	-	-
CCCSc1nc(O)c(CC)c(=O)n1C(C)CC (configuration not stated)	-	-	-	-	-	-
